High-throughput results deposited in PubChem BioAssay by Broad Institute.
dFosB act: activators of delta FosB homodimer, primary screen, biochemical, fluorescence polarization, TAMRA-CDK5 oligo, single point | purified delta FosB; percent of positive-control signal above neutral wells | activation, % at 25 µM | 340,000 tested, 0.99% active;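 active = mean activation above about 17%, with every replicate also reaching it, limit read from the data, passing the limit was not always enough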
CAL PDZ FP-1: untagged CAL PDZ binding inhibitors, primary screen, biochemical, fluorescence polarization, HTS. Golgi-associated PDZ and coiled-coil motif-containing protein (Homo sapiens), Q9HD26. 300,000 tested, 0.92% active. AID 602252, 2012. purified CAL PDZ, TMR-peptide fluorescence polarization, 1 h. inhibition, % at 24.9 µM;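 active = mean inhibition of at least 30% with at least half of replicates also reaching 30%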;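 note: 0% = DMSO neutral control and 100% = excess unlabeled competitor peptide PRC23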
Dyrk1A ADPGlo: rat Dyrk1A kinase inhibitors, primary screen, biochemical, single point, plate reader | AID 504441, 2011 | inhibition, % at 12.5 µM | ADP-Glo luminescence, NFATc1 peptide | 310,000 tested, 0.43% active; in the data active = inhibition above about 50%;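 note: plate controls were vehicle with enzyme for no effect and no enzyme for full effect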
Rtt109 HAT inh: inhibitors of C. albicans Rtt109/Vps75 HAT, primary screen, biochemical, ThioGlo CoA-SH fluorescence, plate reader; Histone acetyltransferase RTT109 (Candida albicans (strain SC5314 / ATCC MYA-2876)), …; purified Rtt109/Vps75, 4 h; inhibition, % at 34.9 µM; 330,000 tested, 0.16% active; AID 540336, 2011;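 active = inhibition of at least 50% in every replicate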
CAL PDZ FP-2: CAL PDZ peptide-binding inhibitors, primary screen, biochemical, fluorescence polarization, Cer-tagged CAL PDZ, HTS. Golgi-associated PDZ and coiled-coil motif-containing protein (Homo sapiens), Q9HD26. purified CAL PDZ, TMR-peptide fluorescence polarization, 1 h. inhibition, % at 20 µM. 330,000 tested, 0.02% active;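 active = highest replicate inhibition of at least 40%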;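 note: plate controls were DMSO neutral control wells for no effect and unlabeled competitor peptide control wells for full effect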
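Assay system – tagged CAL PDZ protein CerCALP, purified · Timing – 1 h at RT · Compound – single point, 20 µM · Measured by – fluorescence polarization from S- and P-plane intensities, G-factor corrected · Evaluation – inhibition from polarization loss · Probe or stimulus – TMR reporter peptide T*-PRC34 · Buffer or medium – pH 7.4 phosphate-saline buffer, reducing agent, detergent, IgG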
CDK5 inh: inhibitors of human CDK5/p35 kinase, primary screen, biochemical, single concentration | Cyclin-dependent kinase 5 (Homo sapiens) + Cyclin-dependent kinase 5 activator 1 (Homo … | Recombinant CDK5/p35, ADP-Glo luminescence, 60 min | inhibition, % at 10 µM | 330,000 tested, 0.01% active | AID 488839, 2010;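 active = highest replicate inhibition of at least 50% and at least 75% of replicates reaching 50%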;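 note: plate controls were DMSO neutral control for no effect and GW8510 at 10 µM for full effect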
* = called active by the depositor; / = not tested or not shown; + = active, no number. Most compounds without a hit are left out; they make up all but 2.2% or so of the library.

SMILES | dFosB act | CAL PDZ FP-1 | Dyrk1A ADPGlo | Rtt109 HAT inh | CAL PDZ FP-2 | CDK5 inh
Cc1nn(C(C)(C)C)c(OC(=O)c2ccco2)c1Sc1ccccc1 | -6 | 141* | 3 | 4 | / | -4
COc1ccc(OCC(=O)N(Cc2sccc2C)C2CCS(=O)(=O)C2)cc1 (stereo not given) | -3 | 1 | 2 | -4 | 0 | 1
O=C1Nc2cc(C(=O)NCCCN3CCCC3)ccc2S/C1=C\c1ccccc1 | 7 | -5 | 12 | 73* | -11 | 5
CN(C)/C=C/c1[nH]c(=O)[nH]c(=O)c1[N+](=O)[O-] | 6 | 77* | -1 | 1 | 0 | -2
COc1ccc(C(=O)NCC2CCCO2)cc1 (stereo not given) | 2 | -5 | 1 | -3 | 1 | 2
CCOc1cc(N(CC)CC)ccc1/C=C(/C#N)c1nc2ccccc2[nH]1 | -12 | 43* | 0 | -5 | 1 | 0
Cc1ccc2[nH]c(=O)c(CN(Cc3cccs3)S(=O)(=O)c3ccc4c(c3)OCCO4)cc2c1 | 4 | 34* | 2 | 5 | -2 | -1
CCOC(=O)C1CCN(S(=O)(=O)c2ccc3c(c2)CC(C)N3C(=O)C2CCC2)CC1 (stereo not given) | -1 | 3 | 2 | 54* | -2 | 2
O=Cc1ccc(C(=O)OCC(=O)NC(=O)Nc2ccccc2F)cc1 | -15 | -5 | -1 | 2 | 2 | 2
COc1ccc(CCNC(=O)CCCn2c(SCC#N)nc3ccccc3c2=O)cc1OC | 0 | -3 | -1 | -3 | -2 | 1
O=C(CN1C(=O)c2ccccc2C1=O)NNC1=NS(=O)(=O)c2ccccc21 | 2 | 30* | -2 | 2 | -1 | -1
O=C1C2CC=CCC2C(=O)N1c1nccs1 (stereo not given) | -8 | 3 | -4 | -13 | 1 | 2
O=C(Nc1cccnc1)c1cc(-c2ccccc2)on1 | -10 | 122* | 6 | 11 | / | 0
CCOC(=O)c1nn(-c2ccc(C)cc2)c(=O)cc1OCC(=O)Nc1ccc(OC)cc1 | -12 | 4 | -5 | 2 | 0 | 2
CC1=NC(C)(C)Cc2cc(C)c(C)cc21 | -6 | 54* | -3 | / | 0 | -1
COC(=O)N/N=C/c1cn(Cc2c(Cl)cccc2Cl)c2ccccc12 | -11 | -1 | -5 | 6 | 1 | -3
Cc1ccn2c(NC(C)(C)C)c(-c3cccs3)nc2c1 | 0 | -1 | -6 | -7 | 0 | 1
CCCn1c(N)c(C(=O)COC(=O)/C=C/c2ccc(OC(F)F)c(OC)c2)c(=O)[nH]c1=O | 22* | 8 | -4 | 2 | 0 | 2
O=C1COc2ccccc2CN1 | 0 | + | -1 | -4 | -1 | 1
c1cc2c3c(cccc3c1)NC1(CCCC1)N2 | 63* | / | / | 6 | -1 | -2
COc1ccc(N2CCN(C(=O)CN3C(=O)NC4(CCCCCC4)C3=O)CC2)cc1 | -2 | 59* | 1 | -3 | 0 | 0
OC(CNCc1ccc2c(c1)OCO2)COc1ccc(F)cc1 (stereo not given) | -8 | -6 | 5 | -4 | -2 | 1
O=C(CC(c1ccccc1)c1ccccc1)Nc1ccncc1 | -4 | 81* | -11 | 2 | -3 | -2
COC(=O)c1ccc2c(=O)n(Cc3ccc(C(=O)NCCCN4CCC(C)CC4)cc3)c(=S)[nH]c2c1 | 1 | -7 | / | 7 | -3 | 0
COc1cccc(CSc2nnc(-c3ccncc3)n2C)c1 | 2 | 40* | -12 | -3 | 0 | 0
Cc1noc(C)c1COc1ccc(C(=O)N2CCN(S(=O)(=O)c3ccc(F)cc3)CC2)cc1 | -6 | 1 | -4 | 1 | 0 | 0
